Assay results taken from ChEMBL document CHEMBL3217723, “Optimizing PK properties of cyclic peptides: the effect of side chain substitutions on permeability and clearance()” (Medchemcomm, 2012).
Where a SMILES comes first, the peptide text is derived from it. [ ]: non-standard residue; d: D form. The star is where a group is joined. NMeAbu(4-morpholino) = CN[C@@H](CCN1CCOCC1)C(=O)O; NMeY = CN[C@@H](Cc1ccc(O)cc1)C(=O)O; NMeCha = CN[C@@H](CC1CCCCC1)C(=O)O; NMeF = CN[C@@H](Cc1ccccc1)C(=O)O; NMeI = CC[C@H](C)[C@H](NC)C(=O)O; NMeD = CN[C@@H](CC(=O)O)C(=O)O; dNMeL = CN[C@H](CC(C)C)C(=O)O; Morpholide = C1CN(*)CCO1; NMeA = CN[C@@H](C)C(=O)O; Piperidide = C1CCN(*)CC1

Assays:
[1] = Intrinsic clearance in human liver microsomes by LC-MS/MS analysis; type: ADME; conditions: read-out: CLH
In short: (§1)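 Compound at 1 µM with liver microsomes (CYP 0.25 µM) in 0.1 M potassium phosphate, pH 7.4, at 37 °C. Final solvent was 0.975% acetonitrile and 0.025% DMSO. Mix prewarmed 5 min, then started with 1.3 mM NADPH; no-NADPH controls were run. Sampled at 0–60 min into acetonitrile and followed by LC-MS/MS for substrate loss. T1/2 was scaled to CLint by the well-stirred model.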

[2] = Lipophilicity, log D of the compound at pH 7.4 by shake-flask method; type: physicochemical; conditions: buffer
[3] = Terminal elimination half life in Wistar-Han rat at 10 mg/kg, po; type: ADME, organism-based; set-up: dose 10 mg/kg, route oral; conditions: in vivo, read-out: beta t1/2 (converted)
In short: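 Male Wistar-Hannover rats (230–250 g, n = 3), jugular-cannulated, were fasted overnight and dosed by oral gavage. Vehicle depended on compound: SEDDS/water or propylene glycol/sodium phosphate pH 7.4. Blood was collected at 0.083–24 h into K2EDTA and the plasma analyzed by LC-MS/MS. Terminal half-life came from the non-compartmental ln-concentration slope.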

[4] = Intrinsic clearance in rat liver microsomes by LC-MS/MS analysis; type: ADME; conditions: read-out: CLH; in short: as §1
[5] = Plasma clearance in male Wistar-Han rat at 1.48 mg/kg, iv; type: ADME, organism-based; set-up: dose 1.48 mg/kg, route intravenous
In short: (§2)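 Jugular vein-cannulated male Wistar-Hannover rats (230-250 g; n = 3) given a 30 s tail-vein bolus in SEDDS/dextrose or propylene glycol/20 mM sodium phosphate (pH 7.4) vehicles. Blood sampled 0.03–24 h via cannula into K2EDTA. Plasma proteins precipitated, LC-MS/MS. Non-compartmental: CLp = dose/AUC0-∞ (linear trapezoid); Vdss; T1/2 = 0.693/terminal log-linear slope.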

[6] = AUC (0 to infinity) in male Wistar-Han rat at 1.48 mg/kg, iv; type: ADME, organism-based; set-up: time infinity, dose 1.48 mg/kg, route intravenous; conditions: plasma
In short: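 Jugular vein-cannulated male Wistar-Hannover rats (230-250 g), n = 3, fed ad libitum; 30 s tail-vein injection in 10% SEDDS:90% sterile dextrose, 1:1 propylene glycol:20 mM sodium phosphate (pH 7.4), or 10% propylene glycol:90% 20 mM sodium phosphate (pH 7.4). Blood via cannula to 24 h, K2EDTA plasma, LC-MS/MS against standard curve; non-compartmental AUC0-∞ by linear trapezoid rule.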

[7] = AUC (0 to infinity) in male Wistar-Han rat at 10 mg/kg, po; type: ADME, organism-based; set-up: time infinity, dose 10 mg/kg, route oral; conditions: plasma
In short: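 Jugular vein-cannulated male Wistar-Hannover rats (230-250 g), n = 3, fasted overnight and fed after the 4 h sample; oral dosing in the i.v. formulations, except the SEDDS formulation used 90% water. Serial blood 0.083–24 h, K2EDTA plasma, LC-MS/MS against standard curve; non-compartmental AUC0-∞ by linear trapezoid rule.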

[8] = Apparent permeability from apical to basolateral side in human Caco2 cells by LC-MS/MS analysis; type: ADME, cell-based; conditions: Caco-2
[9] = Cmax in male Wistar-Han rat at 10 mg/kg, po; type: ADME, organism-based; set-up: dose 10 mg/kg, route oral; conditions: in vivo
[10] = Tmax in male Wistar-Han rat at 10 mg/kg, po; type: ADME, organism-based; set-up: dose 10 mg/kg, route oral; conditions: in vivo
[11] = Oral bioavailability in male Wistar-Han rat at 10 mg/kg; type: ADME, organism-based; conditions: in vivo
In short: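 Male Wistar-Hannover rats (230-250 g, cannulated; n = 3) fasted overnight, fed after the 4 h sample, and dosed orally in the i.v. formulations or 10% SEDDS:90% water. Serial blood sampled 0.083–24 h into K2EDTA. Plasma measured by LC-MS/MS against a standard curve. Cmax and Tmax read from individual profiles; F = oral AUC0-∞ relative to i.v. AUC0-∞.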

[12] = Terminal elimination half life in Wistar-Han rat at 1.48 mg/kg, iv; type: ADME, organism-based; set-up: dose 1.48 mg/kg, route intravenous; conditions: in vivo, read-out: beta t1/2 (converted)
In short: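 Jugular vein-cannulated male Wistar-Hannover rats (230–250 g, n = 3) received a tail-vein bolus over 30 s. Vehicle depended on compound: SEDDS/dextrose or propylene glycol/20 mM sodium phosphate pH 7.4. Blood was drawn at 0.03–24 h into K2EDTA and the plasma analyzed by LC-MS/MS. Non-compartmental analysis gave T1/2 = 0.693/|terminal ln-slope|.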

[13] = Drug excretion in male Wistar-Han rat urine; type: ADME; conditions: read-out: Drug excretion
[14] = Volume of distribution at steady state in male Wistar-Han rat at 1.48 mg/kg, iv; type: ADME, organism-based; set-up: dose 1.48 mg/kg, route intravenous; conditions: in vivo, read-out: Vdss; in short: as §2

Row | Compound | CLint scaled [1] [mL/min/kg] | logD [2] | further results
1 | CC(C)C[C@@H]1NC(=O)[C@H](Cc2ccc(O)cc2)N(C)C(=O)[C@H]2CCCN2C(=O)[C@H](CC(C)C)NC(=O)[C@H](C)N(C)C(=O)[C@@H](CC(C)C)N(C)C1=O (cyclo(L[dNMeL][NMeA]L[dP][NMeY])) | 190 | 3.64 | 
2 | CC(C)C[C@@H]1NC(=O)[C@H](Cc2ccc(O)cc2)N(C)C(=O)[C@H]2CCCN2C(=O)[C@H](CC(C)C)NC(=O)[C@H](CCN2CCOCC2)N(C)C(=O)[C@@H](CC(C)C)N(C)C1=O (cyclo(L[dNMeL][NMeAbu(4-morpholino)]L[dP][NMeY])) | 16 | 2.79 | 
3 | CC(C)C[C@@H]1NC(=O)[C@H](Cc2ccc(O)cc2)N(C)C(=O)[C@H]2CCCN2C(=O)[C@H](CC(C)C)NC(=O)[C@H](CC2CCCCC2)N(C)C(=O)[C@@H](CC(C)C)N(C)C1=O (cyclo(L[dNMeL][NMeCha]L[dP][NMeY])) |  | 5.09 | 
4 | CC(C)C[C@@H]1NC(=O)[C@H](Cc2ccc(O)cc2)N(C)C(=O)[C@H]2CCCN2C(=O)[C@H](CC(C)C)NC(=O)[C@H](CC(=O)N2CCOCC2)N(C)C(=O)[C@@H](CC(C)C)N(C)C1=O (cyclo(L[dNMeL][NMeD](Morpholide)L[dP][NMeY])) | 57 | 2.78 | 
5 | CC(C)C[C@@H]1NC(=O)[C@H](Cc2ccc(O)cc2)N(C)C(=O)[C@H]2CCCN2C(=O)[C@H](CC(C)C)NC(=O)[C@H](CC(=O)N2CCCCC2)N(C)C(=O)[C@@H](CC(C)C)N(C)C1=O (cyclo(L[dNMeL][NMeD](Piperidide)L[dP][NMeY])) | > 300 | 3.77 | 
6 | CC(C)C[C@@H]1NC(=O)[C@H](Cc2ccc(O)cc2)N(C)C(=O)[C@H]2CCCN2C(=O)[C@H](CC(C)C)NC(=O)[C@H](CC(=O)O)N(C)C(=O)[C@@H](CC(C)C)N(C)C1=O (cyclo(L[dNMeL][NMeD]L[dP][NMeY])) | < 8 | 0.477 | half-life [3]: 284 min; CLint scaled [4]: < 9 mL/min/kg; clearance [5]: 56.4 mL/min/kg; AUC(0-inf) [6]: 441 ng·h/mL; AUC(0-inf) [7]: 18.7 ng·h/mL; Papp A→B [8]: 0.36 ×10⁻⁶ cm/s; Cmax [9]: 17.3 ng/mL; Tmax [10]: 46.8 min; bioavailability [11]: 0.469%; half-life [12]: 21.5 min; dose excreted [13]: < 1%; Vd [14]: 0.36 L/kg
7 | CC(C)C[C@@H]1NC(=O)[C@H](Cc2ccc(O)cc2)N(C)C(=O)[C@H]2CCCN2C(=O)[C@H](CC(C)C)NC(=O)[C@H](Cc2ccccc2)N(C)C(=O)[C@@H](CC(C)C)N(C)C1=O (cyclo(L[dNMeL][NMeF]L[dP][NMeY])) | 170 | 4.46 | 
8 | CC[C@H](C)[C@H]1C(=O)N[C@@H](CC(C)C)C(=O)N2CCC[C@@H]2C(=O)N(C)[C@@H](Cc2ccc(O)cc2)C(=O)N[C@@H](CC(C)C)C(=O)N(C)[C@H](CC(C)C)C(=O)N1C (cyclo(L[dNMeL][NMeI]L[dP][NMeY])) | > 300 |  | 
